Experimental data: ChEMBL document CHEMBL1154189 (J Med Chem, 2009)
Active and inactive are the calls of the source. No cut-off for these calls is given here.

Key:
Saccharomyces cerevisiae = test: Mutagenic activity in Saccharomyces cerevisiae after 3 hrs; type: ADME, organism-based; conditions: in vivo
In short: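 Tested in a Saccharomyces cerevisiae strain engineered with three phenotypic readouts, with 3 hour incubation against DMSO vehicle.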

HuT78 [1] = test: Induction of apoptosis in human HUT78 cells assessed as caspase 3/7 activation after 24 hrs by luminometry; type: functional, cell-based
In short: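 Hut78 CTCL cells were plated and dosed immediately with ethanol vehicle, test agent, water, or sodium butyrate (positive control), then incubated 24 hours. Caspase-Glo lysis/substrate mix was added, and cleavage of the substrate by caspase 3/7 was read as luminescence. Ethanol-treated cells served as the comparison.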

HuT78 [2] = test: Cytotoxicity against human HUT78 cells assessed as LDH release at 100 nM after 48 hrs
HuT78 [3] = test: Cytotoxicity against human HUT78 cells assessed as LDH release at 10 mM after 48 hrs

Row | SMILES | Activity (Saccharomyces cerevisiae) | other results
1 | Cc1cc2c(cc1C(=O)c1cc(C(=O)O)cc(C(=O)O)c1)C(C)(C)CCC2(C)C | Non-toxic | 
2 | C=C(c1ccc(C(=O)O)cc1)c1cc2c(cc1C)C(C)(C)CCC2(C)C [BEXAROTENE] | Non-toxic | 
3 | Cc1cc2c(cc1C(=O)c1ccc(C(=O)O)c(F)c1)C(C)(C)CCC2(C)C | Non-toxic | 
4 | Cc1cc2c(cc1C(=O)c1ccc(C(=O)O)cc1F)C(C)(C)CCC2(C)C | Non-toxic | Activity (HuT78 [1]): inactive; Activity (HuT78 [2]): Active
5 | NC(=O)NO [HYDROXYUREA] |  | Activity (HuT78 [3]): 97%
6 | Cc1cc2c(cc1C(=O)c1ccc(C(=O)O)c([N+](=O)[O-])c1)C(C)(C)CCC2(C)C | Non-toxic | 
7 | C=C(c1cc(C(=O)O)cc(C(=O)O)c1)c1cc2c(cc1C)C(C)(C)CCC2(C)C | Non-toxic | 
8 | Cc1cc2c(cc1C(=O)c1ccc(C(=O)O)cc1)C(C)(C)CCC2(C)C | Non-toxic | 
9 | Cc1cc2c(cc1C(=O)c1cccc(C(=O)O)c1)C(C)(C)CCC2(C)C | Non-toxic | 
